Where a name gives a salt, the structure may show the parent alone. The source made the active and inactive calls. No cut-off for these calls is given here.
Legend:
A549 [1] = experiment: Induction of DNA damage in human A549 cells assessed as increase in stained cells at 0.2 uM for 7 days by gamma-H2AX analysis (reference value: 3.9%); assay type: functional; details: time 7 day
Method in brief: (§1)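 A549 cells grown on coverslips under MTT treatment conditions (inhibitors replenished every 48 h) for 7 days with MS023 (0.2–2 µM) and/or BMN-673 (50 nM); fixed in 4% paraformaldehyde, Triton-permeabilized, stained with anti-γ-H2AX (1:1000, 16 h, 4 °C) and Alexa488 secondary, DAPI counterstain. ≥200 cells imaged; fraction with >5 foci reported; unpaired t tests.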

HCC4006 [2] = experiment: Antiproliferative against human HCC4006 cells expressing MTAP clone 1 assessed as […] treated for 7 days with replenishment of medium for every 48 hrs by MTT assay (reference value: 0.24 uM); assay type: functional, cell-based
Method in brief: (§2)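 Parental, empty-vector (pLoc) or MTAP-re-expressing lentiviral clone cells (blasticidin 3 µg/ml selected) seeded day 0; MS023 (0.2–2 μM final) and/or BMN-673 (0.3–50 nM final) or DMSO added after 16 h, replenished with medium every 48 h. Day 7: MTT reagent 3 h at 37 °C, solvent, absorbance 590 nm; triplicates; percent death = 1 − (treated/DMSO).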

A549 [3] = experiment: Antiproliferative against human A549 cells expressing MTAP clone 1 assessed as […] treated for 7 days with replenishment of medium for every 48 hrs by MTT assay (reference value: 4.4 uM); assay type: functional, cell-based; method in brief: as §2
HCC4006 [4] = experiment: Antiproliferative against human HCC4006 cells expressing MTAP clone 2 assessed as […] treated for 7 days with replenishment of medium for every 48 hrs by MTT assay (reference value: 0.24 uM); assay type: functional, cell-based; method in brief: as §2
A549 [5] = experiment: Induction of DNA damage in human A549 cells at 2 uM for 7 days by gamma-H2AX analysis; assay type: functional, cell-based; details: time 7.0 day; method in brief: as §1
A549 [6] = experiment: Antiproliferative against human A549 cells assessed as reduction in cell viability at 16.5 uM for 24 hrs relative to control; assay type: functional
Method in brief: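 A549 cells exposed to MS023 for 24 h in dose–response; viability read by flow cytometry with Viacount dye reagent distinguishing viable, pre-apoptotic and dead cells.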

A549 [7] = experiment: Antiproliferative against human A549 cells expressing MTAP clone 2 assessed as […] treated for 7 days with replenishment of medium for every 48 hrs by MTT assay (reference value: 4.4 uM); assay type: functional, cell-based
A549 [8] = experiment: Induction of DNA damage in human A549 cells assessed as increase in stained cells at 2 uM for 7 days by gamma-H2AX analysis (reference value: 3.9%); assay type: functional; details: time 7 day; method in brief: as §1
SK-LU-1 [9] = experiment: Antiproliferative against human SK-LU-1 cells expressing MTAP clone 1 assessed as […] treated for 7 days with replenishment of medium for every 48 hrs by MTT assay (reference value: 16.3 uM); assay type: functional, cell-based
SK-LU-1 [10] = experiment: Antiproliferative against human SK-LU-1 cells expressing MTAP clone 2 assessed as […] treated for 7 days with replenishment of medium for every 48 hrs by MTT assay (reference value: 16.3 uM); assay type: functional, cell-based
A549 [11] = experiment: Antiproliferative against human A549 cells assessed as viable cells pretreated with MS023 for 24 hrs followed by compound addition at 10 uM measured after for 24 hrs relative to control; details: A549, 24 h, read-out: Activity
A549 [12] = experiment: Synergistic antiproliferative activity against human A549 cells pretreated with MS023 for 24 hrs followed by compound addition at 10 uM measured after for 24 hrs relative to control; assay type: functional
Method in brief: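 A549 seeded 20K/well; next day 16.5 μM MS023 or DMSO for 24 h, then 181 epigenetic library drugs at 10 μM for 24 h. Viability by Viacount flow cytometry after trypsinization; heat-killed well as total death control. Synergy Index = (monotherapy viability × MS023 viability effect)/combination viability; also synergy percentage (1 − 1/SI)×100.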

[13] = Antiproliferative activity against human PEO4 cells expressing BRCA2 mutant assessed as bliss energy score at 3.75 to 60 nM in presence of MS023; assay type: functional; details: dose 3.75-60 nM
Method in brief: (§3)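 PEO1 and PEO4 ovarian cells seeded 3,000/well; treated one day after plating with MS023 and/or BMN-673 or DMSO vehicle, medium with inhibitors replenished every 48 h. Six days after first treatment, nuclei stained with Hoechst 33342 (10 µg/ml final, 30 min) and counted by plate imaging; counts normalized to DMSO wells. Combination effect expressed as Bliss score.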

A549 [14] = experiment: Induction of DNA damage in human A549 cells assessed as increase in stained cells at 1 nM for 7 days by gamma-H2AX analysis (reference value: 3.9%); assay type: functional; details: time 7 day
PEO1 [15] = experiment: Antiproliferative activity against BRCA2 deficient human PEO1 cells assessed as bliss energy score at 3.75 to 60 nM in presence of MS023; assay type: functional; details: dose 3.75-60 nM; method in brief: as §3
A549 [16] = experiment: Antiproliferative against human A549 cells expressing MTAP clone 2 assessed as […] treated at 25 to 50 nM for 7 days in presence of MS023 with replenishment of medium for every 48 hrs by MTT assay relative to control; assay type: functional; parameters: scale not given: the % may be the effect or the level left; details: dose 25-50 nM, time 7 day
A549 [17] = experiment: Antiproliferative against human A549 cells expressing MTAP clone 1 assessed as […] treated at 25 to 50 nM for 7 days in presence of MS023 with replenishment of medium for every 48 hrs by MTT assay relative to control; assay type: functional; parameters: scale not given: the % may be the effect or the level left; details: dose 25-50 nM, time 7 day
A549 [18] = experiment: Induction of cell death in human A549 cells assessed as bliss energy score at 0.3 nM in presence of EPZ 15666 by viacount reagent based analysis; assay type: functional
A549 [19] = experiment: Induction of DNA damage in human A549 cells assessed as increase in stained cells at 50 nM for 7 days by gamma-H2AX analysis (reference value: 3.9%); assay type: functional; details: time 7 day; method in brief: as §1
A549 [20] = experiment: Induction of DNA damage in human A549 cells at 50 nM for 7 days by gamma-H2AX analysis; assay type: functional, cell-based; details: time 7.0 day; method in brief: as §1
A549 [21] = experiment: Induction of DNA damage in human A549 cells at 50 nM in presence of MS023 for 7 days by gamma-H2AX analysis; assay type: functional, cell-based; details: time 7.0 day; method in brief: as §1
PEO4 [22] = experiment: Antiproliferative activity against human PEO4 cells expressing BRCA2 mutant at 3.75 to 60 nM; assay type: functional, cell-based; details: dose 3.75-60 nM; method in brief: as §3
A549 [23] = experiment: Antiproliferative against human A549 cells assessed as killed cells at 0.3 nM treated for 7 days in presence of MS023 with replenishment of medium for every 48 hrs by MTT assay relative to control; details: time 7 day
A549 [24] = experiment: Induction of cell death in human A549 cells assessed as bliss energy score at 0.3 nM in presence of GSK 591 by viacount reagent based analysis; assay type: functional
A549 [25] = experiment: Induction of DNA damage in human A549 cells assessed as increase in stained cells at 50 nM for 7 days in presence of MS023 by gamma-H2AX analysis (reference value: 3.9%); assay type: functional; details: time 7 day; method in brief: as §1
A549 [26] = experiment: Induction of cell death in human A549 cells at 0.3 nM in presence of 2 uM MS023 by viacount reagent based analysis; assay type: functional
PEO4 [27] = experiment: Antiproliferative activity against human PEO4 cells expressing BRCA2 mutant at 3.75 to 60 nM in presence of MS023; assay type: functional, cell-based; details: dose 3.75-60 nM; method in brief: as §3
PEO1 [28] = experiment: Antiproliferative activity against BRCA2 deficient human PEO1 cells at 3.75 to 60 nM; assay type: functional, cell-based; details: dose 3.75-60 nM; method in brief: as §3
PEO1 [29] = experiment: Antiproliferative activity against BRCA2 deficient human PEO1 cells at 3.75 to 60 nM in presence of MS023; assay type: functional, cell-based; details: dose 3.75-60 nM; method in brief: as §3

CC(C)Oc1ccc(-c2c[nH]cc2CN(C)CCN)cc1
Activity (A549 [1]): 19.6%
IC50 (HCC4006 [2]): 470 nM
IC50 (A549 [3]): 5.1 µM
IC50 (HCC4006 [4]): 560 nM
Activity (A549 [5]): Active
Activity (A549 [6]): 23%
IC50 (A549 [7]): 13.4 µM
Activity (A549 [8]): 27.6%
IC50 (SK-LU-1 [9]): 36.7 µM
IC50 (SK-LU-1 [10]): 41 µM

Cc1ccc(S(=O)(=O)O)cc1.NC(=O)c1cccc2cn(-c3ccc([C@@H]4CCCNC4)cc3)nc12
viability at 10 µM (A549 [11]): 54.2%
Activity (A549 [12]): 11%

COC1CCN(C(=O)c2cc(Cc3n[nH]c(=O)c4ccccc34)ccc2F)CC1 [AZD2461]
viability at 10 µM (A549 [11]): 54.2%
Activity (A549 [12]): 67%

NC(=O)c1ccc(I)c([N+](=O)[O-])c1 [INIPARIB]
viability at 10 µM (A549 [11]): 54.2%
Activity (A549 [12]): 15%

O=C(c1cc(Cc2n[nH]c(=O)c3ccccc23)ccc1F)N1CCN(C(=O)C2CC2)CC1 [OLAPARIB]
viability at 10 µM (A549 [11]): 54.2%
Activity (A549 [12]): 48%

CN(C)CC(=O)Nc1ccc2[nH]c(=O)c3ccccc3c2c1.Cl [PJ34]
viability at 10 µM (A549 [11]): 54.2%
Activity (A549 [12]): 21%

CNCc1ccc(-c2[nH]c3cc(F)cc4c3c2CCNC4=O)cc1 [RUCAPARIB]
viability at 10 µM (A549 [11]): 54.2%
Activity (A549 [12]): 24%

CCS(=O)(=O)c1cccc(-c2cc(C(=O)NC3CCN(C)CC3)c(C)c3[nH]c4ncc(C)cc4c23)c1 [TAK-901]
viability at 10 µM (A549 [11]): 54.2%

Cn1ncnc1[C@H]1c2n[nH]c(=O)c3cc(F)cc(c23)N[C@@H]1c1ccc(F)cc1 [TALAZOPARIB]
Activity [13]: 21.64
Activity (A549 [14]): 24.8%
Activity (PEO1 [15]): 17.98
Activity (A549 [16]): 50%
Activity (A549 [17]): 50%
Activity (A549 [18]): 13.506
Activity (A549 [19]): 40.4%
Activity (A549 [20]): Active
Activity (A549 [21]): Active
Activity (PEO4 [22]): inactive
Activity (A549 [23]): >80%
Activity (A549 [24]): 19.892
Activity (A549 [25]): 69.5%
Activity (A549 [26]): Active
Activity (PEO4 [27]): Active
Activity (PEO1 [28]): Active
Activity (PEO1 [29]): Active

O=C(O)C(O)C(O)C(=O)O (stereo not given) [TARTARIC ACID]
viability at 10 µM (A549 [11]): 54.2%

C[C@@H]1CCN(C(=O)CC#N)C[C@@H]1N(C)c1ncnc2[nH]ccc12 [TOFACITINIB]
viability at 10 µM (A549 [11]): 54.2%

N[C@@H]1C[C@H]1c1ccccc1 [TRANYLCYPROMINE HYDROCHLORIDE]
viability at 10 µM (A549 [11]): 54.2%

CC(/C=C/C(=O)NO)=C\[C@@H](C)C(=O)c1ccc(N(C)C)cc1 [TRICHOSTATIN]
viability at 10 µM (A549 [11]): 54.2%

CCCC(CCC)C(=O)O [VALPROIC ACID]
viability at 10 µM (A549 [11]): 54.2%

C[C@]1(c2nc3c(C(N)=O)cccc3[nH]2)CCCN1 [VELIPARIB]
viability at 10 µM (A549 [11]): 54.2%
Activity (A549 [12]): 98%

O=C(CCCCCCC(=O)Nc1ccccc1)NO [VORINOSTAT]
viability at 10 µM (A549 [11]): 54.2%

C[C@H](NC(=O)/C(C#N)=C/c1cccc(Br)n1)c1ccccc1 [WP 1066]
viability at 10 µM (A549 [11]): 54.2%

O=c1ncccn1[C@@H]1O[C@H](CO)[C@@H](O)[C@H]1O [ZEBULARINE]
viability at 10 µM (A549 [11]): 54.2%

— ChEMBL document CHEMBL5712922, “Synergistic effects of type I PRMT and PARP inhibitors against non-small cell lung cancer cells” (Clin Epigenetics, 2021)
